Laboratory results as given in ChEMBL document CHEMBL6134765, “Rapid identification of novel indolylarylsulfone derivatives as potent HIV-1 NNRTIs via miniaturized CuAAC click-chemistry-based combinatorial libraries” (RSC Med Chem, 2025).

Experiments:
[1] = test system: Human immunodeficiency virus 2; assay: Antiviral activity against HIV-2 ROD infected in human MT4 cells incubated for 5 days by spectrophotometry based MTT assay; type: functional, organism-based; settings: Human immunodeficiency virus 2, ROD, MT4, 120 h
How it was run: (§1)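 MTT protection assay in MT-4 cells infected with HIV-1 IIIB or HIV-2 ROD. EC50 is the compound concentration giving 50% protection of the cultures against virus-induced cytotoxicity.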

[2] = test system: Human immunodeficiency virus 1; assay: Antiviral activity against HIV-1 harboring RES056 mutant infected in human MT4 cells assessed as inhibition of virus induced cytotoxicity incubated for 5 days by spectrophometry based MTT assay; type: functional, organism-based; settings: Human immunodeficiency virus 1, MT4, 120 h
How it was run: (§2)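 MT-4 cells (from Dr. N. Yamamoto, Yamaguchi University) infected with single-mutant (L100I, K103N, Y181C, Y188L, E138K) or double-mutant (F227L/V106A; RES056 = K103N/Y181C) HIV-1 strains. Protection against virus-induced cytotoxicity was read by the MTT method. EC50 is the concentration giving 50% protection of the cell cultures.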

[3] = test system: Human immunodeficiency virus 1; assay: Antiviral activity against wild-type HIV-1 IIIB infected in human MT4 cells incubated for 5 days by spectrophometry based MTT assay; type: functional, organism-based; settings: Human immunodeficiency virus 1, IIIB, MT4, 120 h; how it was run: as §1
[4] = test system: Human immunodeficiency virus 1; assay: Antiviral activity against HIV-1 harboring L100I mutant infected in human MT4 cells assessed as inhibition of virus induced cytotoxicity incubated for 5 days by spectrophometry based MTT assay; type: functional, organism-based; settings: Human immunodeficiency virus 1, MT4, 120 h; how it was run: as §2
[5] = test system: Human immunodeficiency virus 1; assay: Antiviral activity against HIV-1 harboring Y188L mutant infected in human MT4 cells assessed as inhibition of virus induced cytotoxicity incubated for 5 days by spectrophometry based MTT assay; type: functional, organism-based; settings: Human immunodeficiency virus 1, MT4, 120 h; how it was run: as §2
[6] = Selectivity index, ratio of CC50 for cytotoxicity against human MT4 cells to EC50 for antiviral activity against wild-type HIV-1 IIIB infected in human MT4 cells; type: toxicity, cell-based; settings: read-out: Ratio CC50/EC50
How it was run: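 Selectivity index is calculated as CC50 (mock-infected MT-4, MTT) divided by EC50 (HIV-1 IIIB protection of MT-4, MTT).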

[7] = Cytotoxicity against human MT4 cells assessed as reduction in cell viability incubated for 5 days by MTT assay; type: toxicity, cell-based; settings: time 5 day
How it was run: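 Mock-infected MT-4 cultures were read by MTT for cell viability. CC50 is the concentration that reduces viability by 50%.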

[8] = test system: Human immunodeficiency virus 1; assay: Antiviral activity against HIV-1 harboring K103N mutant infected in human MT4 cells assessed as inhibition of virus induced cytotoxicity incubated for 5 days by spectrophometry based MTT assay; type: functional, organism-based; settings: Human immunodeficiency virus 1, MT4, 120 h; how it was run: as §2
[9] = molecular target: Human immunodeficiency virus type 1 reverse transcriptase (Human immunodeficiency virus 1) (UniProt Q72547); assay: Inhibition of recombinant HIV-1 reverse transcriptase at 0.66 mM incubated for 1 hr by ELISA relative to control
How it was run: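 Each library compound was tested directly as the crude click mixture (diluted in DMSO to 2 mM per well) against HIV-1 RT at 0.66 mM, using an ELISA-based RT kit following the kit protocol. Blank controls held DMSO, TBTA, CuSO4·5H2O and sodium ascorbate. Inhibition is expressed as a percentage.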

[10] = test system: Human immunodeficiency virus 1; assay: Antiviral activity against HIV-1 harboring Y181C mutant infected in human MT4 cells assessed as inhibition of virus induced cytotoxicity incubated for 5 days by spectrophometry based MTT assay; type: functional, organism-based; settings: Human immunodeficiency virus 1, MT4, 120 h; how it was run: as §2
[11] = test system: Human immunodeficiency virus 1; assay: Antiviral activity against HIV-1 harboring F227L/V106A double mutant infected in human MT4 cells assessed as inhibition of virus induced cytotoxicity incubated for 5 days by spectrophometry based MTT assay; type: functional, organism-based; settings: Human immunodeficiency virus 1, MT4, 120 h; how it was run: as §2
[12] = test system: Human immunodeficiency virus 1; assay: Antiviral activity against HIV-1 harboring E138K mutant infected in human MT4 cells assessed as inhibition of virus induced cytotoxicity incubated for 5 days by spectrophometry based MTT assay; type: functional, organism-based; settings: Human immunodeficiency virus 1, MT4, 120 h; how it was run: as §2

| Compound | EC50 [1] [nM] | EC50 [2] [nM] | EC50 [3] [nM] | EC50 [4] [nM] | EC50 [5] [nM] | selectivity ratio [6] | CC50 at 120 h [7] [nM] | EC50 [8] [nM] | inhibition [9] [%] | EC50 [10] [nM] | EC50 [11] [nM] | EC50 [12] [nM] |
| --- | --- | --- | --- | --- | --- | --- | --- | --- | --- | --- | --- | --- |
| Cc1cc(C)cc(S(=O)(=O)c2c(C(=O)NCc3cn(Cc4ccccc4[N+](=O)[O-])nn3)[nH]c3ccc(Cl)cc23)c1 | > 216000 | > 194000 | 24 | 150 | 20800 | > 9120 | > 216000 | 510 | > 85 | 290 | 1560 | 150 |
| CCOC(=O)Cn1cc(CNC(=O)c2[nH]c3ccc(Cl)cc3c2S(=O)(=O)c2cc(C)cc(C)c2)nn1 | 226000 | 204000 | 32 | 170 | 33400 | > 7330 | > 236000 | 340 | > 85 | 630 | 1700 | 100 |
| Cc1cc(C)cc(S(=O)(=O)c2c(C(=O)NCc3cn(CCc4ccccc4)nn3)[nH]c3ccc(Cl)cc23)c1 | > 4690 | > 4690 | 150 | 1000 | > 162000 | 1080 | 162000 | 540 | > 85 | 2510 | 4330 | 870 |
| Cc1cc(C)cc(S(=O)(=O)c2c(C(=O)NCc3cn(CC(=O)Nc4ccc(Br)cc4)nn3)[nH]c3ccc(Cl)cc23)c1 | > 15800 | > 15800 | 68 | 380 | 4080 | 231 | 15800 | 1500 | > 85 | 540 | 1870 | 150 |
| Cc1cc(C)cc(S(=O)(=O)c2c(C(=O)NCc3cn(Cc4cccc(C#N)c4)nn3)[nH]c3ccc(Cl)cc23)c1 | > 166000 | > 166000 | 62 | 340 | > 35300 | 2680 | 166000 | 1240 | > 85 | 1100 | 2960 | 350 |
